Laboratory results taken from ChEMBL document CHEMBL1123632, “Cardiotonic agents. 7. Inhibition of separated forms of cyclic nucleotide phosphodiesterase from guinea pig cardiac muscle by 4,5-dihydro-6-[4-(1H-imidazol-1-yl)phenyl]-3(2H)-pyridazinones and related compounds. Structure-activity relationships and correlation with in vivo positive inotropic …” (J Med Chem, 1987).
“And” between values parts separate entries of the source, which are not always exact repeats. Identical values can stand only once.

Experiments:
Canis familiaris = organism: Canis familiaris; test: Effective dose required to increase myocardial contractility in dog.; format: functional; details: Canis lupus familiaris, Myocardium
Method in brief: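 Anesthetized mongrel dogs (either sex): pentobarbital 35 mg/kg iv, then 5 mg kg⁻¹ h⁻¹ infusion. After 30-min control, compound in saline or dilute HCl/NaOH diluted with saline given iv over 1 min, cumulative half-log doses (typically four to six), 10–30 min apart.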

[1] = target: T1, cGMP-dependent 3',5'-cyclic phosphodiesterase (Homo sapiens, UniProt O00408); test: Inhibition of cGMP PDE II enzyme in guinea pig at 1E-5M concentration; details: Cavia porcellus; target entry is the homologue from another species
[2] = target: T1, cGMP-dependent 3',5'-cyclic phosphodiesterase; test: Inhibition of cGMP PDE II enzyme in guinea pig at 10e-4 M; details: Cavia porcellus, target entry is the homologue from another species
[3] = target: T1, cGMP-dependent 3',5'-cyclic phosphodiesterase; test: Inhibitory concentration against cGMP PDE II enzyme in guinea pig; design: species or system Cavia porcellus; details: target entry is the homologue from another species
Phosphodiesterase 3 [4] = target: T2, Phosphodiesterase 3 (Homo sapiens, UniProt Q14432+Q13370); test: Inhibitory concentration against cAMP PDE III enzyme in guinea pig; format: protein assay, Cavia porcellus; details: target entry is the homologue from another species
Phosphodiesterase 3 [5] = target: T2, Phosphodiesterase 3; test: Inhibition of cAMP PDE III enzyme in guinea pig at 1E-4M concentration.; format: protein assay; details: Cavia porcellus; target entry is the homologue from another species
Phosphodiesterase 3 [6] = target: T2, Phosphodiesterase 3; test: Inhibition of cAMP PDE III enzyme in guinea pig at 1E-5M concentration; format: protein assay; details: Cavia porcellus; target entry is the homologue from another species
Phosphodiesterase 1 [7] = target: T3, Phosphodiesterase 1 (Homo sapiens, UniProt P54750+Q01064+Q14123); test: Inhibition of cAMP PDE I enzyme in guinea pig at 1E-4M concentration.; format: protein assay; details: Cavia porcellus; target entry is the homologue from another species
Phosphodiesterase 1 [8] = target: T3, Phosphodiesterase 1; test: Inhibition of cAMP PDE I enzyme in guinea pig at 1E-5M concentration; format: protein assay; details: Cavia porcellus; target entry is the homologue from another species
Phosphodiesterase 1 [9] = target: T3, Phosphodiesterase 1; test: Inhibition of cGMP PDE I enzyme in guinea pig at 1E-4M concentration; format: protein assay; details: Cavia porcellus; target entry is the homologue from another species
Phosphodiesterase 1 [10] = target: T3, Phosphodiesterase 1; test: Inhibition of cGMP PDE I enzyme in guinea pig at 1E-5M concentration; format: protein assay; details: Cavia porcellus; target entry is the homologue from another species
[11] = target: T1, cGMP-dependent 3',5'-cyclic phosphodiesterase; test: Inhibitory concentration against cAMP PDE II enzyme in guinea pig; design: species or system Cavia porcellus; details: target entry is the homologue from another species
[12] = target: T1, cGMP-dependent 3',5'-cyclic phosphodiesterase; test: Inhibition of cAMP PDE II enzyme in guinea pig at 1E-5M concentration; details: Cavia porcellus; target entry is the homologue from another species
[13] = Ratio of IC50 values for PDE III and PDE I.
[14] = Ratio of IC50 values for PDE III and PDE II.
PDE I (Cavia porcellus) [15] = test: Inhibitory concentration against cAMP PDE I enzyme in guinea pig
PDE I (Cavia porcellus) [16] = test: Inhibitory concentration against cGMP PDE I enzyme in guinea pig
PDE II (Cavia porcellus) = test: Inhibition of cAMP PDE II enzyme in guinea pig at 1E-4M concentration.
Phosphodiesterase 1 [17] = target: T3, Phosphodiesterase 1; test: Inhibition of cAMP PDE I enzyme in guinea pig at 1E-4M; format: protein assay; details: Cavia porcellus; target entry is the homologue from another species
Phosphodiesterase 1 [18] = target: T3, Phosphodiesterase 1; test: Inhibition of cGMP PDE I enzyme in guinea pig at 1E-4M; format: protein assay; details: Cavia porcellus; target entry is the homologue from another species
[19] = target: T1, cGMP-dependent 3',5'-cyclic phosphodiesterase; test: Inhibition of cAMP PDE II enzyme in guinea pig at 1E-4M; details: Cavia porcellus; target entry is the homologue from another species
[20] = target: T1, cGMP-dependent 3',5'-cyclic phosphodiesterase; test: Inhibition of cGMP PDE II enzyme in guinea pig at 1E-4M; details: Cavia porcellus; target entry is the homologue from another species
Phosphodiesterase 3 [21] = target: T2, Phosphodiesterase 3; test: Inhibition of cAMP PDE III enzyme in guinea pig at 1E-4M; format: protein assay; details: Cavia porcellus; target entry is the homologue from another species
Phosphodiesterase 1 [22] = target: T3, Phosphodiesterase 1; test: Inhibitory concentration against cAMP PDE I enzyme in guinea pig; format: protein assay, Cavia porcellus; details: target entry is the homologue from another species
Phosphodiesterase 1 [23] = target: T3, Phosphodiesterase 1; test: Inhibitory concentration against cGMP PDE I enzyme in guinea pig; format: protein assay, Cavia porcellus; details: target entry is the homologue from another species
[24] = target: T1, cGMP-dependent 3',5'-cyclic phosphodiesterase; test: Inhibition of cGMP PDE II enzyme in guinea pig at 1E-4M concentration; details: Cavia porcellus; target entry is the homologue from another species
[25] = target: T1, cGMP-dependent 3',5'-cyclic phosphodiesterase; test: Inhibition of PDE II enzyme in guinea pig; design: species or system Cavia porcellus; details: target entry is the homologue from another species

T1 sequence (O00408 whole entry): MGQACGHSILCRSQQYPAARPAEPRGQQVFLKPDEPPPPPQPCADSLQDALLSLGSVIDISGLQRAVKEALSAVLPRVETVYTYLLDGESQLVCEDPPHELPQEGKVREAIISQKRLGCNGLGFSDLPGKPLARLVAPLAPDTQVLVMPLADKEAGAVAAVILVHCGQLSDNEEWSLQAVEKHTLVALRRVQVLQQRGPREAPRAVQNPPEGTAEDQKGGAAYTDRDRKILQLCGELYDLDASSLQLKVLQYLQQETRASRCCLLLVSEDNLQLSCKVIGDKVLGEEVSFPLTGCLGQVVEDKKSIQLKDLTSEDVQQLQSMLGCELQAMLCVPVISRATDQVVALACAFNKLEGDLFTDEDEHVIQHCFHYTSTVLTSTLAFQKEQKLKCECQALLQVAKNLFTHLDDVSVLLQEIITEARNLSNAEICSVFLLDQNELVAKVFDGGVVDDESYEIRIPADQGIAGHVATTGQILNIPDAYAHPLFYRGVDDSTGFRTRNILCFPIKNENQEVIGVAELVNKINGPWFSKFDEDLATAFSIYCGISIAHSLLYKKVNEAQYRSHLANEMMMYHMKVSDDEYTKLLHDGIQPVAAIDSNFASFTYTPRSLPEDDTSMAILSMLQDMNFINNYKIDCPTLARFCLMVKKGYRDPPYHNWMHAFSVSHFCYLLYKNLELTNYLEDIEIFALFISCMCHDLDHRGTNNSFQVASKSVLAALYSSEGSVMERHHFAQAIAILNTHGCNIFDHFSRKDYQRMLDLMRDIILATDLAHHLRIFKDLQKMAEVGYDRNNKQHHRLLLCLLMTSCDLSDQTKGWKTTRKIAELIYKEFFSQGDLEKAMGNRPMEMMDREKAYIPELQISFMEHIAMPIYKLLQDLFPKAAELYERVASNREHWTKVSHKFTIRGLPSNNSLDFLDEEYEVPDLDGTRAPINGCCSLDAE

Row | Compound | ED50 (Canis familiaris) | inhibition [1] | IC50 (Phosphodiesterase 3 [4]) | inhibition (Phosphodiesterase 3 [5]) | inhibition (Phosphodiesterase 3 [6]) | inhibition (Phosphodiesterase 1 [7]) | inhibition (Phosphodiesterase 1 [8]) | inhibition (Phosphodiesterase 1 [9]) | inhibition (Phosphodiesterase 1 [10]) | inhibition [12] | inhibition (PDE II (Cavia porcellus)) | inhibition [19] | inhibition [20] | IC50 (Phosphodiesterase 1 [22]) | IC50 (Phosphodiesterase 1 [23]) | also measured
1 | Cc1nccn1-c1ccc(C2=NNC(=O)CC2)cc1 | 0.3 mg/kg | 4% | 2.3 µM | 64% | 57% | 16% | 1% | 18% | 0% | 8% | 19% |  |  |  |  | inhibition [2]: 22%; IC50 [3]: 380 µM; IC50 [11]: 420 µM; Ratio [13]: 2.9; Ratio [14]: 5.4; IC50 (PDE I (Cavia porcellus) [15]): 790 µM; IC50 (PDE I (Cavia porcellus) [16]): 530 µM
2 | CC1CC(c2ccc(-n3ccnc3)cc2)=NNC1=O (centres undefined) | 1 mg/kg | 7% | 43 µM |  | 25% |  | 0% |  | 2% | 15% |  | 27% | 26% | > 1000 µM | > 1000 µM | inhibition (Phosphodiesterase 1 [17]): 8%; inhibition (Phosphodiesterase 1 [18]): 8%; inhibition (Phosphodiesterase 3 [21]): 63%
3 | Nc1cc(-c2ccncc2)c[nH]c1=O [INAMRINONE] |  |  |  |  |  |  |  |  |  |  |  |  |  | > 1000 µM | > 1000 µM | IC50 [11]: 720 µM and 580 µM
4 | O=C1CCC(c2ccc(-n3ccnc3)cc2)=NN1 [IMAZODAN] | 0.045 mg/kg | 7% |  | 76% | 57% | 8% | 3% | 10% | 3% | 4% |  | 17% | 20% |  |  | 
5 | CC1CC(O)=NN=C1c1ccc(-n2ccnc2)cc1 (centres undefined) [CI-930] | 0.013 mg/kg | 7% |  |  | 69% |  | 3% |  | 9% | 5% |  | 18% | 23% |  |  | inhibition (Phosphodiesterase 1 [17]): 9%; inhibition (Phosphodiesterase 1 [18]): 12%
6 | O=C1CCC(c2ccc(-n3cncn3)cc2)=NN1 |  | 7% |  | 51% | 33% |  | 7% |  | 6% | 6% | 20% |  | 24% |  |  | 
7 | Oc1ccc(-c2ccc(-n3ccnc3)cc2)nn1 | 0.11 mg/kg | 11% | 7.2 µM | 80% | 56% | 17% | 4% | 15% | 6% |  |  |  |  | 660 µM | 580 µM | inhibition [24]: 27%
8 | Nc1cc(-c2ccc(-n3ccnc3)cc2)nnc1O | 0.3 mg/kg | 10% | 22 µM | 64% | 41% | 20% | 6% | 28% | 7% | 13% | 44% |  |  |  |  | inhibition [24]: 51%; IC50 [25]: 110 µM; IC50 [3]: 88 µM; Ratio [13]: < 44; Ratio [14]: 200; IC50 (PDE I (Cavia porcellus) [15]): > 500 µM; IC50 (PDE I (Cavia porcellus) [16]): > 500 µM
